Data as given in ChEMBL document CHEMBL1208671, “Small structural changes of pentacyclic lupane type triterpenoid derivatives lead to significant differences in their anticancer properties” (Eur J Med Chem, 2010).
Calls of active or inactive are those of the source. The rule behind the calls is not given here.

Key:
[1] = test system: HT-29; experiment: Cytotoxicity against human HT-29 cells after 96 hrs by SRB colorimetric assay; type: functional, cell-based; details: HT-29, 96 h
How it was run: (§1)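 Cells kept as monolayers in RPMI 1640 with 10 % heat-inactivated FBS and 1 % penicillin/streptomycin, 37°C, 5 % CO2, seeded at optimal density. Exponentially growing cells exposed to compound for 96 h, fixed with 10 % TCA, stained with sulforhodamine B for 30 min, washed with 1 % acetic acid, bound dye dissolved in 10 mM Tris base, OD read at 570 nm. IC50 estimated from semi-log dose-response curves versus untreated controls.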

[2] = Cytotoxicity against human A253 cells after 96 hrs by SRB colorimetric assay; type: functional, cell-based; details: A253, 96 h; how it was run: as §1
[3] = test system: MCF7; experiment: Cytotoxicity against human MCF7 cells after 96 hrs by SRB colorimetric assay; type: functional, cell-based; details: MCF7, 96 h; how it was run: as §1
[4] = test system: A549; experiment: Cytotoxicity against human A549 cells after 96 hrs by SRB colorimetric assay; type: functional, cell-based; details: A549, 96 h; how it was run: as §1
[5] = test system: A-431; experiment: Cytotoxicity against human A431 cells after 96 hrs by SRB colorimetric assay; type: functional, cell-based; details: A-431, 96 h; how it was run: as §1
[6] = test system: SW-1736; experiment: Cytotoxicity against human SW1736 cells after 96 hrs by SRB colorimetric assay; type: functional, cell-based; details: SW-1736, 96 h; how it was run: as §1
[7] = test system: A2780; experiment: Cytotoxicity against human A2780 cells after 96 hrs by SRB colorimetric assay; type: functional, cell-based; details: A2780, 96 h; how it was run: as §1
[8] = Cytotoxicity against human 518A2 cells after 96 hrs by SRB colorimetric assay; type: functional, cell-based; details: 518A2, 96 h; how it was run: as §1
[9] = test system: HT-29; experiment: Cell cycle arrest in human HT-29 cells assessed as accumulation at S phase at IC90 concentration after 48 hrs using propidium iodide staining by flow cytometry; type: functional
How it was run: (§2)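 Exponentially growing cells were exposed to the IC90 concentration for 24 and 48 h. Cell-cycle phase distribution, including the sub-G1 apoptotic peak, was compared with untreated controls at each time.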

[10] = test system: HT-29; experiment: Induction of apoptosis in human HT-29 cells assessed as DNA fragmentation at IC90 concentration after 24 hrs using ethidium bromide staining by DNA gel electrophoresis; type: functional, cell-based
How it was run: (§3)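 RPMI 1640 cultures (10 % heat-inactivated FBS, 37°C, 5 % CO2) were exposed to the IC90 concentration for 24 h. For trypan blue exclusion, cells excluding the dye were scored as viable or early apoptotic and blue cells as necrotic. DNA was run on agarose gels, where internucleosomal laddering (180 bp multiples) indicates apoptosis and a smear indicates necrosis.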

[11] = test system: HT-29; experiment: Induction of apoptosis in human HT-29 cells assessed as programmed cell death at IC90 concentration after 24 hrs by trypan blue exclusion test; type: functional, cell-based; how it was run: as §3
[12] = test system: HT-29; experiment: Cell cycle arrest in human HT-29 cells assessed as accumulation at G2/M phase at IC90 concentration after 48 hrs using propidium iodide staining by flow cytometry; type: functional; how it was run: as §2
[13] = test system: HT-29; experiment: Cell cycle arrest in human HT-29 cells assessed as accumulation at G1 phase at IC90 concentration after 48 hrs using propidium iodide staining by flow cytometry; type: functional; how it was run: as §2
[14] = test system: HT-29; experiment: Induction of apoptosis in human HT-29 cells assessed as upregulation of caspase 2 activity at IC90 concentration after 24 hrs; type: functional, cell-based
How it was run: (§4)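 HT-29 monolayers were kept in RPMI 1640 with 10 % heat-inactivated FBS and 1 % penicillin/streptomycin at 37°C in 5 % CO2. Cells were exposed to the test agent, and caspase-2, -3, -8 and -9 activities were measured after 2, 6 and 24 h.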

[15] = test system: HT-29; experiment: Induction of apoptosis in human HT-29 cells assessed as upregulation of caspase 8 activity at IC90 concentration after 6 hrs; type: functional, cell-based; how it was run: as §4
[16] = test system: HT-29; experiment: Induction of apoptosis in human HT-29 cells assessed as upregulation of caspase 8 activity at IC90 concentration after 24 hrs; type: functional, cell-based; how it was run: as §4
[17] = test system: HT-29; experiment: Induction of apoptosis in human HT-29 cells at IC90 concentration after 48 hrs using annexin V and propidium iodide staining by FACS analysis relative to control; type: functional
[18] = test system: HT-29; experiment: Induction of apoptosis in human HT-29 cells assessed as upregulation of caspase 9 activity at IC90 concentration after 6 hrs; type: functional, cell-based; how it was run: as §4
[19] = test system: HT-29; experiment: Cell cycle arrest in human HT-29 cells assessed as accumulation at subG1 phase at IC90 concentration after 48 hrs using propidium iodide staining by flow cytometry; type: functional; how it was run: as §2
[20] = test system: HT-29; experiment: Induction of apoptosis in human HT-29 cells assessed as upregulation of caspase 9 activity at IC90 concentration after 24 hrs; type: functional, cell-based; how it was run: as §4
[21] = test system: HT-29; experiment: Induction of apoptosis in human HT-29 cells assessed as upregulation of caspase 3 activity at IC90 concentration after 6 hrs; type: functional, cell-based; how it was run: as §4
[22] = test system: HT-29; experiment: Induction of apoptosis in human HT-29 cells assessed as upregulation of caspase 2 activity at IC90 concentration after 2 hrs; type: functional, cell-based; how it was run: as §4
[23] = test system: HT-29; experiment: Induction of apoptosis in human HT-29 cells assessed as upregulation of caspase 2 activity at IC90 concentration after 6 hrs; type: functional, cell-based; how it was run: as §4
[24] = test system: HT-29; experiment: Cell cycle arrest in human HT-29 cells assessed as accumulation at subG1 phase at IC90 concentration after 24 hrs using propidium iodide staining by flow cytometry; type: functional; how it was run: as §2
[25] = test system: HT-29; experiment: Cell cycle arrest in human HT-29 cells assessed as accumulation at S phase at IC90 concentration after 24 hrs using propidium iodide staining by flow cytometry; type: functional; how it was run: as §2
[26] = test system: HT-29; experiment: Induction of apoptosis in human HT-29 cells assessed as upregulation of caspase 3 activity at IC90 concentration after 24 hrs; type: functional, cell-based; how it was run: as §4
[27] = test system: HT-29; experiment: Induction of apoptosis in human HT-29 cells assessed as upregulation of caspase 3 activity at IC90 concentration after 2 hrs; type: functional, cell-based; how it was run: as §4
[28] = test system: HT-29; experiment: Induction of apoptosis in human HT-29 cells assessed as upregulation of caspase 9 activity at IC90 concentration after 2 hrs; type: functional, cell-based; how it was run: as §4
[29] = test system: HT-29; experiment: Induction of apoptosis in human HT-29 cells assessed as upregulation of caspase 8 activity at IC90 concentration after 2 hrs; type: functional, cell-based; how it was run: as §4
[30] = test system: HT-29; experiment: Cell cycle arrest in human HT-29 cells assessed as accumulation at G2/M phase at IC90 concentration after 24 hrs using propidium iodide staining by flow cytometry; type: functional; how it was run: as §2
[31] = test system: HT-29; experiment: Cell cycle arrest in human HT-29 cells assessed as accumulation at G1 phase at IC90 concentration after 24 hrs using propidium iodide staining by flow cytometry; type: functional; how it was run: as §2

Row | SMILES | IC50 [1] [µM] | IC50 [2] [µM] | IC50 [3] [µM] | IC50 [4] [µM] | IC50 [5] [µM] | IC50 [6] [µM] | IC50 [7] [µM] | IC50 [8] [µM] | Activity [10] | Activity [17] | other results
1 | C=C(C)[C@@H]1CC[C@]2(C(=O)O)CC[C@]3(C)[C@H](CC[C@@H]4[C@@]5(C)CC[C@H](OC(C)=O)C(C)(C)[C@@H]5CC[C@]43C)[C@@H]12 | 16.1 | 11.8 | 11.1 | 6.73 | 10.7 | 7.3 | 19 | 4.65 |  |  | 
2 | C=C(C)[C@@H]1CC[C@]2(C(=O)OCC(N)(CO)CO)CC[C@]3(C)[C@H](CC[C@@H]4[C@@]5(C)CCC(=O)C(C)(C)[C@@H]5CC[C@]43C)[C@@H]12 | 9.44 | 10.5 | 10.6 | 10.8 | 10.1 | 10.1 | 10 | 10.8 | Active | 20% | Activity [9]: inactive; Activity [11]: Active; Activity [12]: inactive; Activity [13]: inactive; Activity [14]: inactive; Activity [15]: inactive; Activity [16]: inactive; Activity [18]: inactive; Activity [19]: inactive; Activity [20]: inactive; Activity [21]: inactive; Activity [22]: Active; Activity [23]: inactive
3 | C=C(C)[C@@H]1CC[C@]2(C(=O)O)CC[C@]3(C)[C@H](CC[C@@H]4[C@@]5(C)CCC(=O)C(C)(C)[C@@H]5CC[C@]43C)[C@@H]12 [BETUNOLIC ACID] | 10 | 10.1 | 10.4 | 10.1 | 3.26 | 3.05 | 2.98 | 10.4 |  |  | 
4 | C=C(C)[C@@H]1CC[C@]2(C(=O)OCC(CO)CO)CC[C@]3(C)[C@H](CC[C@@H]4[C@@]5(C)CC[C@H](O)C(C)(C)[C@@H]5CC[C@]43C)[C@@H]12 | > 100 | > 100 | > 100 | > 100 | > 100 | > 100 | > 100 | > 100 |  |  | 
5 | C=C(C)[C@@H]1CC[C@]2(C(=O)NC(CO)(CO)CO)CC[C@]3(C)[C@H](CC[C@@H]4[C@@]5(C)CC[C@H](O)C(C)(C)[C@@H]5CC[C@]43C)[C@@H]12 | > 100 | > 100 | > 100 | > 100 | > 100 | > 100 | > 100 | > 100 |  |  | 
6 | C=C(C)[C@@H]1CC[C@]2(C(=O)NC(CO)(CO)CO)CC[C@]3(C)[C@H](CC[C@@H]4[C@@]5(C)CC[C@H](OC(C)=O)C(C)(C)[C@@H]5CC[C@]43C)[C@@H]12 | 10 | 29.5 | 29.4 | 30.5 | 10.3 | 10.2 | 10.1 | 29.6 |  |  | 
7 | C=C(C)[C@@H]1CC[C@]2(C(=O)OCC(N)(CO)CO)CC[C@]3(C)[C@H](CC[C@@H]4[C@@]5(C)CC[C@H](O)C(C)(C)[C@@H]5CC[C@]43C)[C@@H]12 | 8.9 | > 100 | > 100 | > 100 | 3.61 | > 100 | 3.46 | > 100 |  |  | 
8 | C=C(C)[C@@H]1CC[C@]2(C(=O)OCC(N)(CO)CO)CC[C@]3(C)[C@H](CC[C@@H]4[C@@]5(C)CC[C@H](OC(C)=O)C(C)(C)[C@@H]5CC[C@]43C)[C@@H]12 | 2.45 | 2.02 | 2.76 | 3.44 | 2.54 | 3.73 | 3.62 | 2.87 | Active | 20% | Activity [24]: 25.11%; Activity [9]: 13.85%; Activity [11]: Active; Activity [12]: 7.6%; Activity [13]: 18.07%; Activity [14]: inactive; Activity [25]: 19.83%; Activity [26]: inactive; Activity [27]: inactive; Activity [16]: inactive; Activity [28]: inactive; Activity [19]: 60.66%; Activity [29]: inactive; Activity [30]: 16.39%; Activity [20]: inactive; Activity [31]: 38.41%; Activity [22]: inactive; Activity [23]: Active
9 | C=C(C)[C@@H]1CC[C@]2(C(=O)O)CC[C@]3(C)[C@H](CC[C@@H]4[C@@]5(C)CC[C@H](O)C(C)(C)[C@@H]5CC[C@]43C)[C@@H]12 |  |  |  |  |  |  |  |  | Active | Active | 
